Reference: ChEMBL document CHEMBL4229443, “Activation studies with amines and amino acids of the α-carbonic anhydrase from the pathogenic protozoan Trypanosoma cruzi” (Bioorg Med Chem, 2018)

Compound: N[C@@H](Cc1c[nH]c2ccccc12)C(=O)O
Test: Activation of Trypanosoma cruzi CA assessed as Kcat at 10 uM preincubated for 15 mins followed by CO2 addition by stopped-flow assay (reference value: 1.2 10^6/s)
Outline: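 kcat of recombinant TcCA measured with 10 µM activator after 15 min pre-incubation at room temperature. Stopped-flow CO2 hydration in 10 mM Hepes pH 7.5 with 0.1 M Na2SO4 and 0.2 mM phenol red (557 nm), 25 °C. Initial velocities from the first 5–10% of the reaction, uncatalyzed rate subtracted. Mean of at least three determinations.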

B1: Carbonic anhydrase-like protein, putative (Trypanosoma cruzi (strain CL Brener)), Q4CVY4 (protein)
chain: MTCGIRRGEGREGSKMVKAVIFSLLCLHVHALMSPVSAENGYTTAGLPREKPQGPQWGYTNLTAWPKLCQTGKQQSPVSFSELQPNEVVHRKDMGPLVFSRDCKFAAEKTSLKIENEVNTISVRFIPLDDPTNKFPSLCTVRDPTDPDSPEYHLVSMHFHSPAEHVLPCANPDAELHLVFAHTQQSRQPHLMVVVVQLVASDKINSTSVAALKHILLDGSLPPKRAVTTCTLTENMTIAGFLPQSGSYFAYNGSLTTPPCTEGVLFVVLTSPQIISKTALERLVEAFQRARPGNHNGNHRPTQPLNGRVVYHFVDMHHMNYSMCMRDMENHHTNSSQMAGMSGAMQHMNCSMCMRNMENHHKNSSQMEGMSGAMQHMNCSMCMRNMENHHKNSSQMAGMSGAMQHMNCSMCMRNMENHHTNSSQMAGMSGAMQHMNCSMCMRNMENHHKNSSQMAGMSGAMQHMNCSMCMRNMENHHTNSSQMAGMSGAMQHMNCSMCMRNMENHHTNSSQMAGMSGAMQHMNCSMCMRNMENHHKNSSQMEGMSSEEMSMMERSANESSGAQLAGLASEENATNTSSAPANKWPHQFNSRERLFLIAAALVLLLVTFILYRWRNSSARETETESLFRSHEGYGTTNP
**Q.** For B1, which kcat is on record?
**A.** The kcat was 7.8 ×10⁶ /s.
